Test results published in ChEMBL document CHEMBL3351734 (Bioorg Med Chem Lett, 2014).
Values after ≈ are worked out from the molar mass of the structure shown. Active and inactive are the calls of the source. The calls are words filed in the database; no cut-off is given here. Residues, ends and D or L forms follow the SMILES beside them. *: point of attachment. Boc = CC(C)(C)OC(=O)*; NHBn = c1ccc(CN*)cc1

Tests used:
[1] = system: Mycobacterium intracellulare; experiment: Antimicrobial activity against Mycobacterium intracellulare ATCC 23068 after 70 to 74 hrs by Alamar Blue method; format: functional, organism-based
Cryptococcus neoformans [2] = experiment: Antimicrobial activity against Cryptococcus neoformans ATCC 90113 assessed as complete killing after 70 to 74 hrs by CLSI method; format: functional
SK-MEL = experiment: Cytotoxicity against human SK-MEL cells after 48 hrs by neutral red assay; format: cell-based
Summary of the method: (§1)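 Cells were exposed to peptides up to a highest tested concentration of 10 μg/mL, using a previously reported cytotoxicity protocol.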

KB = experiment: Cytotoxicity against human KB cells after 48 hrs by neutral red assay; format: cell-based; summary of the method: as §1
BT-549 = experiment: Cytotoxicity against human BT549 cells after 48 hrs by neutral red assay; format: cell-based; details: bt-549, 48 h; summary of the method: as §1
[3] = Cytotoxicity against human SKOV3 cells after 48 hrs by neutral red assay; format: cell-based; details: sk-ov-3, 48 h; summary of the method: as §1
Vero = experiment: Cytotoxicity against African green monkey Vero cells after 48 hrs by neutral red assay; format: cell-based; details: chlorocebus sabaeus; summary of the method: as §1
[4] = Cytotoxicity against pig LLC-PK cells after 48 hrs by neutral red assay; format: cell-based, Sus scrofa; summary of the method: as §1
Cryptococcus neoformans [5] = experiment: Antimicrobial activity against Cryptococcus neoformans ATCC 90113 assessed as detectable growth after 70 to 74 hrs by CLSI method; format: functional
Cryptococcus neoformans [6] = experiment: Antimicrobial activity against Cryptococcus neoformans ATCC 90113 assessed as growth inhibition after 70 to 74 hrs by CLSI method; format: functional, organism-based
Staphylococcus aureus [7] = experiment: Antibacterial activity against Staphylococcus aureus ATCC 29213 assessed as absence of detectable growth; format: functional
Summary of the method: (§2)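 Antibacterial susceptibility determined by the CLSI (formerly NCCLS) protocol. MIC is the lowest test concentration (μg/mL) allowing no detectable growth. MBC is the lowest test concentration killing 100% of the organism.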

Staphylococcus aureus [8] = experiment: Antibacterial activity against Staphylococcus aureus ATCC 29213 assessed as 100% killing; format: functional; summary of the method: as §2
Staphylococcus aureus [9] = experiment: Antibacterial activity against methicillin-resistant Staphylococcus aureus ATCC 33591 assessed as 100% killing; format: functional
Summary of the method: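 Testing followed the CLSI (formerly NCCLS) susceptibility protocol. MBC was taken as the lowest test concentration in μg/mL that kills 100% of the organism.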

Staphylococcus aureus [10] = experiment: Antibacterial activity against methicillin-resistant Staphylococcus aureus ATCC 33591 assessed as absence of detectable growth; format: functional
Summary of the method: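 MIC was determined by the CLSI (formerly NCCLS) protocol. It was taken as the lowest test concentration in μg/mL allowing no detectable growth.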

Compound	inhibition [1]	MFC (Cryptococcus neoformans [2])	Activity (SK-MEL)	Activity (KB)	Activity (BT-549)	Activity [3]	Activity (Vero)	Activity [4]	MIC (Cryptococcus neoformans [5])	IC50 (Cryptococcus neoformans [6])	MIC (Staphylococcus aureus [7])	MBC (Staphylococcus aureus [8])	MBC (Staphylococcus aureus [9])	MIC (Staphylococcus aureus [10])
N[C@@H](Cc1cnc[nH]1)C(=O)N[C@@H](Cc1c[nH]c2ccccc12)C(=O)N[C@@H](Cc1cnc[nH]1)C(=O)NCc1ccccc1 (H-His-Trp-His-NHBn)	inactive	10 µg/mL (≈ 17.6 µM)	> 10 µg/mL	> 10 µg/mL	> 10 µg/mL	> 10 µg/mL	> 10 µg/mL	> 10 µg/mL						
CC(C)c1ncc(C[C@H](NC(=O)[C@H](Cc2c[nH]c3ccccc23)NC(=O)[C@@H](N)Cc2cnc(C(C)C)[nH]2)C(=O)NCc2ccccc2)[nH]1	inactive		> 10 µg/mL	> 10 µg/mL	> 10 µg/mL	> 10 µg/mL	> 10 µg/mL	> 10 µg/mL	20 µg/mL (≈ 30.7 µM)					
CC(C)c1ncc(C[C@H](NC(=O)OC(C)(C)C)C(=O)N[C@@H](Cc2c[nH]c3ccccc23)C(=O)N[C@@H](Cc2cnc(C(C)C)[nH]2)C(=O)NCc2ccccc2)[nH]1	inactive	inactive	> 10 µg/mL	> 10 µg/mL	> 10 µg/mL	> 10 µg/mL	> 10 µg/mL	> 10 µg/mL	inactive	Not Active				
O=C(O)c1cn(C2CC2)c2cc(N3CCNCC3)c(F)cc2c1=O [CIPROFLOXACIN]	inactive													
C[C@@H]1[C@H](O)[C@@H](C)/C=C/C=C/C=C/C=C/C=C/C=C/C=C/[C@H](O[C@@H]2O[C@H](C)[C@@H](O)[C@H](N)[C@@H]2O)C[C@@H]2O[C@](O)(C[C@@H](O)C[C@@H](O)[C@H](O)CC[C@@H](O)C[C@@H](O)CC(=O)O[C@H]1C)C[C@H](O)[C@H]2C(=O)O [AMPHOTERICIN B]	inactive	1.25 µg/mL (≈ 1.35 µM)	> 10 µg/mL	> 10 µg/mL	> 10 µg/mL	> 10 µg/mL	> 10 µg/mL	> 10 µg/mL						
CC(C)(C)OC(=O)N[C@@H](Cc1cnc(C2CCCCC2)[nH]1)C(=O)N[C@@H](Cc1c[nH]c2ccccc12)C(=O)N[C@@H](Cc1cnc(C2CCCCC2)[nH]1)C(=O)NCc1ccccc1	inactive	inactive	> 10 µg/mL	> 10 µg/mL	> 10 µg/mL	> 10 µg/mL	> 10 µg/mL	> 10 µg/mL	inactive	Not Active				
CC(C)(C)OC(=O)N[C@@H](Cc1cnc(C23CC4CC(CC(C4)C2)C3)[nH]1)C(=O)N[C@@H](Cc1c[nH]c2ccccc12)C(=O)N[C@@H](Cc1cnc(C23CC4CC(CC(C4)C2)C3)[nH]1)C(=O)NCc1ccccc1	inactive		> 10 µg/mL	> 10 µg/mL	> 10 µg/mL	> 10 µg/mL	> 10 µg/mL	> 10 µg/mL			20 µg/mL (≈ 21.4 µM)	20 µg/mL (≈ 21.4 µM)	20 µg/mL (≈ 21.4 µM)	
N[C@@H](Cc1cnc(C2CCCCC2)[nH]1)C(=O)N[C@@H](Cc1c[nH]c2ccccc12)C(=O)N[C@@H](Cc1cnc(C2CCCCC2)[nH]1)C(=O)NCc1ccccc1	inactive		> 10 µg/mL	> 10 µg/mL	> 10 µg/mL	> 10 µg/mL	> 10 µg/mL	> 10 µg/mL	1.25 µg/mL (≈ 1.71 µM)					
N[C@@H](Cc1cnc(C2CCCC2)[nH]1)C(=O)N[C@@H](Cc1c[nH]c2ccccc12)C(=O)N[C@@H](Cc1cnc(C2CCCC2)[nH]1)C(=O)NCc1ccccc1	inactive	inactive	> 10 µg/mL	> 10 µg/mL	> 10 µg/mL	> 10 µg/mL	> 10 µg/mL	> 10 µg/mL	inactive	Not Active				
CC(C)(C)OC(=O)N[C@@H](Cc1cnc(C(C)(C)C)[nH]1)C(=O)N[C@@H](Cc1c[nH]c2ccccc12)C(=O)N[C@@H](Cc1cnc(C(C)(C)C)[nH]1)C(=O)NCc1ccccc1	inactive	inactive	> 10 µg/mL	> 10 µg/mL	> 10 µg/mL	> 10 µg/mL	> 10 µg/mL	> 10 µg/mL	inactive	Not Active				
CC(C)(C)c1ncc(C[C@H](NC(=O)[C@H](Cc2c[nH]c3ccccc23)NC(=O)[C@@H](N)Cc2cnc(C(C)(C)C)[nH]2)C(=O)NCc2ccccc2)[nH]1	inactive	20 µg/mL (≈ 29.4 µM)	> 10 µg/mL	> 10 µg/mL	> 10 µg/mL	> 10 µg/mL	> 10 µg/mL	> 10 µg/mL						
CC(C)(C)OC(=O)N[C@@H](Cc1cnc(C2CCCC2)[nH]1)C(=O)N[C@@H](Cc1c[nH]c2ccccc12)C(=O)N[C@@H](Cc1cnc(C2CCCC2)[nH]1)C(=O)NCc1ccccc1	inactive	inactive	> 10 µg/mL	> 10 µg/mL	> 10 µg/mL	> 10 µg/mL	> 10 µg/mL	> 10 µg/mL	inactive					
CC(C)(C)OC(=O)N[C@@H](Cc1cnc[nH]1)C(=O)N[C@@H](Cc1c[nH]c2ccccc12)C(=O)N[C@@H](Cc1cnc[nH]1)C(=O)NCc1ccccc1 (Boc-His-Trp-His-NHBn)	inactive	1.25 µg/mL (≈ 1.87 µM)	> 10 µg/mL	> 10 µg/mL	> 10 µg/mL	> 10 µg/mL	> 10 µg/mL	> 10 µg/mL						
N[C@@H](Cc1cnc(C23CC4CC(CC(C4)C2)C3)[nH]1)C(=O)N[C@@H](Cc1c[nH]c2ccccc12)C(=O)N[C@@H](Cc1cnc(C23CC4CC(CC(C4)C2)C3)[nH]1)C(=O)NCc1ccccc1	inactive		> 10 µg/mL	> 10 µg/mL	> 10 µg/mL	> 10 µg/mL	> 10 µg/mL	> 10 µg/mL	0.63 µg/mL (≈ 0.754 µM)		5 µg/mL (≈ 5.98 µM)			10 µg/mL (≈ 12 µM)
